Data published in ChEMBL document CHEMBL1126014, “New conformationally restricted 99mTc N2S2 complexes as myocardial perfusion imaging agents” (J Med Chem, 1992).

Experiments:
Rattus norvegicus [1] = test: Biodistribution of the radiolabeled compound (2-5 uCi) in rat muscle 15 mins after i.v. administration; format: ADME, organism-based, Muscle tissue; details: in vivo, iv, 0.25 h
Summary of the method: (§1)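 Rats given the 99mTc complex iv. At set times, blood was drawn by cardiac puncture and the animals were killed at once by cardiectomy. Organs were excised, weighed and gamma-counted. Percent dose per organ was found by comparing tissue radioactivity with suitable dilutions of the injected dose.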

Rattus norvegicus [2] = test: Biodistribution of the radiolabeled compound (2-5 uCi) in rat lung 15 mins after i.v. administration; format: ADME, organism-based; details: in vivo, iv, 0.25 h; summary of the method: as §1
Rattus norvegicus [3] = test: Biodistribution of the radiolabeled compound (2-5 uCi) in rat heart 2 mins after i.v. administration; format: ADME, organism-based; details: in vivo, iv; summary of the method: as §1
Rattus norvegicus [4] = test: Biodistribution of the radiolabeled compound (2-5 uCi) in rat brain 15 mins after i.v. administration; format: ADME, organism-based; details: in vivo, iv, 0.25 h; summary of the method: as §1
Rattus norvegicus [5] = test: Biodistribution of the radiolabeled compound (2-5 uCi) in rat heart 15 mins after i.v. administration; format: ADME, organism-based; details: in vivo, iv, 0.25 h; summary of the method: as §1
Rattus norvegicus [6] = test: Biodistribution of the radiolabeled compound (2-5 uCi) in rat blood 15 mins after i.v. administration; format: ADME, organism-based; details: in vivo, iv, 0.25 h; summary of the method: as §1
Rattus norvegicus [7] = test: Heart/blood ratio of the radiolabeled compound (2-5 uCi) in rat 15 mins after i.v. administration; details: in vivo, iv, 0.25 h
Rattus norvegicus [8] = test: Biodistribution of the radiolabeled compound (2-5 uCi) in rat skin 2 mins after i.v. administration; format: ADME, organism-based, Zone of skin; details: in vivo, iv; summary of the method: as §1
Rattus norvegicus [9] = test: Biodistribution of the radiolabeled compound (2-5 uCi) in rat muscle 65 mins after i.v. administration; format: ADME, organism-based, Muscle tissue; details: in vivo, iv; summary of the method: as §1
Rattus norvegicus [10] = test: Biodistribution of the radiolabeled compound (2-5 uCi) in rat lung 2 mins after i.v. administration; format: ADME, organism-based; details: in vivo, iv; summary of the method: as §1
[11] = Partition coefficient in buffer containing 0.1 M NH4PF6; format: ADME; details: octanol/water
Summary of the method: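 The 99mTc complex was mixed with 3 g each of 1-octanol and 50 mM phosphate buffer pH 7.4 containing 0.1 M NH4PF6. Tubes were vortexed three times for 1 min at room temperature and centrifuged 5 min. Weighed samples of each layer were gamma-counted. PC = counts per gram in octanol / counts per gram in aqueous.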

Rattus norvegicus [12] = test: Biodistribution of the radiolabeled compound (2-5 uCi) in rat lung 65 mins after i.v. administration; format: ADME, organism-based; details: in vivo, iv; summary of the method: as §1
Rattus norvegicus [13] = test: Biodistribution of the radiolabeled compound (2-5 uCi) in rat spleen 15 mins after i.v. administration; format: ADME, organism-based; details: in vivo, iv, 0.25 h; summary of the method: as §1
Rattus norvegicus [14] = test: Biodistribution of the radiolabeled compound (2-5 uCi) in rat kidney 15 mins after i.v. administration; format: ADME, organism-based; details: in vivo, iv, 0.25 h; summary of the method: as §1
[15] = Partition coefficient in buffer containing 0.1 M NaCl; format: ADME; details: octanol/water
Summary of the method: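 Octanol/buffer partition: the 99mTc complex was shaken with 3 g 1-octanol plus 3 g 50 mM phosphate pH 7.4 containing 0.1 M NaCl. Vortexing was 3 × 1 min at room temperature, followed by 5 min centrifugation. Weighed samples from both layers were gamma-counted. Ratio = octanol counts/g over aqueous counts/g.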

Rattus norvegicus [16] = test: Biodistribution of the radiolabeled compound (2-5 uCi) in rat liver 15 mins after i.v. administration; format: ADME, organism-based; details: in vivo, iv, 0.25 h; summary of the method: as §1
Rattus norvegicus [17] = test: Biodistribution of the radiolabeled compound (2-5 uCi) in rat muscle 2 mins after i.v. administration; format: ADME, organism-based, Muscle tissue; details: in vivo, iv; summary of the method: as §1
Rattus norvegicus [18] = test: Biodistribution of the radiolabeled compound (2-5 uCi) in rat brain 65 mins after i.v. administration; format: ADME, organism-based; details: in vivo, iv; summary of the method: as §1
Rattus norvegicus [19] = test: Biodistribution of the radiolabeled compound (2-5 uCi) in rat heart 65 mins after i.v. administration; format: ADME, organism-based; details: in vivo, iv; summary of the method: as §1
Rattus norvegicus [20] = test: Biodistribution of the radiolabeled compound (2-5 uCi) in rat kidney 2 mins after i.v. administration; format: ADME, organism-based; details: in vivo, iv; summary of the method: as §1
Rattus norvegicus [21] = test: Biodistribution of the radiolabeled compound (2-5 uCi) in rat liver 65 mins after i.v. administration; format: ADME, organism-based; details: in vivo, iv; summary of the method: as §1
Rattus norvegicus [22] = test: Biodistribution of the radiolabeled compound (2-5 uCi) in rat skin 15 mins after i.v. administration; format: ADME, organism-based, Zone of skin; details: in vivo, iv, 0.25 h; summary of the method: as §1
Rattus norvegicus [23] = test: Biodistribution of the radiolabeled compound (2-5 uCi) in rat blood 2 mins after i.v. administration; format: ADME, organism-based; details: in vivo, iv; summary of the method: as §1
Rattus norvegicus [24] = test: Biodistribution of the radiolabeled compound (2-5 uCi) in rat liver 2 mins after i.v. administration; format: ADME, organism-based; details: in vivo, iv; summary of the method: as §1
Rattus norvegicus [25] = test: Biodistribution of the radiolabeled compound (2-5 uCi) in rat kidney 65 mins after i.v. administration; format: ADME, organism-based; details: in vivo, iv; summary of the method: as §1
Rattus norvegicus [26] = test: Heart by blood ratio of the radiolabeled compound (2-5 uCi) in rat 65 mins after i.v. administration; details: in vivo, iv
Rattus norvegicus [27] = test: Biodistribution of the radiolabeled compound (2-5 uCi) in rat skin 65 mins after i.v. administration; format: ADME, organism-based, Zone of skin; details: in vivo, iv; summary of the method: as §1
Rattus norvegicus [28] = test: Biodistribution of the radiolabeled compound (2-5 uCi) in rat blood 65 mins after i.v. administration; format: ADME, organism-based; details: in vivo, iv; summary of the method: as §1
Rattus norvegicus [29] = test: Biodistribution of the radiolabeled compound (2-5 uCi) in rat spleen 2 mins after i.v. administration; format: ADME, organism-based; details: in vivo, iv; summary of the method: as §1
Rattus norvegicus [30] = test: Biodistribution of the radiolabeled compound (2-5 uCi) in rat brain 2 mins after i.v. administration; format: ADME, organism-based; details: in vivo, iv; summary of the method: as §1
Rattus norvegicus [31] = test: Biodistribution of the radiolabeled compound (2-5 uCi) in rat spleen 65 mins after i.v. administration; format: ADME, organism-based; details: in vivo, iv; summary of the method: as §1
Rattus norvegicus [32] = test: Heart by blood ratio of the radiolabeled compound (2-5 uCi) in rat 2 mins after i.v. administration; details: in vivo, iv

SMILES	Biodistribution (Rattus norvegicus [1]) [dose/organ %]	Biodistribution (Rattus norvegicus [2]) [dose/organ %]	Biodistribution (Rattus norvegicus [3]) [dose/organ %]	Biodistribution (Rattus norvegicus [4]) [dose/organ %]	Biodistribution (Rattus norvegicus [5]) [dose/organ %]	Biodistribution (Rattus norvegicus [6]) [dose/organ %]	heart/blood ratio (Rattus norvegicus [7])	Biodistribution (Rattus norvegicus [8]) [dose/organ %]	Biodistribution (Rattus norvegicus [9]) [dose/organ %]	Biodistribution (Rattus norvegicus [10]) [dose/organ %]	Partition coefficient [11]	Biodistribution (Rattus norvegicus [12]) [dose/organ %]	Biodistribution (Rattus norvegicus [13]) [dose/organ %]	Biodistribution (Rattus norvegicus [14]) [dose/organ %]	Partition coefficient [15]	Biodistribution (Rattus norvegicus [16]) [dose/organ %]	Biodistribution (Rattus norvegicus [17]) [dose/organ %]	Biodistribution (Rattus norvegicus [18]) [dose/organ %]	Biodistribution (Rattus norvegicus [19]) [dose/organ %]	Biodistribution (Rattus norvegicus [20]) [dose/organ %]	other results
CC(C)(S)CN1CCN(CC(C)(C)S)CC1	10.12	0.23	0.21	0.01	0.1	2	0.5	6.65	5.06	0.62	10.75	0.12	0.25	9.43	1.09	29.63	10.67	0.003	0.07	15.71	Biodistribution (Rattus norvegicus [21]): 20.2 dose/organ %; Biodistribution (Rattus norvegicus [22]): 14.13 dose/organ %; Biodistribution (Rattus norvegicus [23]): 7.16 dose/organ %; Biodistribution (Rattus norvegicus [24]): 31.81 dose/organ %; Biodistribution (Rattus norvegicus [25]): 1.09 dose/organ %; heart/blood ratio (Rattus norvegicus [26]): 1; Biodistribution (Rattus norvegicus [27]): 7.13 dose/organ %; Biodistribution (Rattus norvegicus [28]): 0.7 dose/organ %; Biodistribution (Rattus norvegicus [29]): 0.57 dose/organ %; Biodistribution (Rattus norvegicus [30]): 0.03 dose/organ %; Biodistribution (Rattus norvegicus [31]): 0.08 dose/organ %; heart/blood ratio (Rattus norvegicus [32]): 0.29
CC(C)(S)CN1CCCN(CC(C)(C)S)CC1	6.98	0.28	0.42	0.01	0.38	1.14	3.33	7.45	8.66	0.56	11.5	0.23	0.26	15.9	1.19	27.48	9.08	0.007	0.37	19.37	Biodistribution (Rattus norvegicus [21]): 15.23 dose/organ %; Biodistribution (Rattus norvegicus [22]): 5.16 dose/organ %; Biodistribution (Rattus norvegicus [23]): 3.57 dose/organ %; Biodistribution (Rattus norvegicus [24]): 25.92 dose/organ %; Biodistribution (Rattus norvegicus [25]): 4.26 dose/organ %; heart/blood ratio (Rattus norvegicus [26]): 4.8; Biodistribution (Rattus norvegicus [27]): 6.8 dose/organ %; Biodistribution (Rattus norvegicus [28]): 0.77 dose/organ %; Biodistribution (Rattus norvegicus [29]): 0.41 dose/organ %; Biodistribution (Rattus norvegicus [30]): 0.04 dose/organ %; Biodistribution (Rattus norvegicus [31]): 0.22 dose/organ %; heart/blood ratio (Rattus norvegicus [32]): 1.18
